Activity calls are given as the source filed them. No cut-off for these calls is given here.

This is an account of results in ChEMBL document CHEMBL1140061, “Novel azolyl-(phenylmethyl)]aryl/heteroarylamines: potent CYP26 inhibitors and enhancers of all-trans retinoic acid activity in neuroblastoma cells” (Bioorg Med Chem, 2008).

For assay [1], the target named is T1, Cytochrome P450 26A1 (Homo sapiens, UniProt O43174).
T1 sequence (O43174 whole entry): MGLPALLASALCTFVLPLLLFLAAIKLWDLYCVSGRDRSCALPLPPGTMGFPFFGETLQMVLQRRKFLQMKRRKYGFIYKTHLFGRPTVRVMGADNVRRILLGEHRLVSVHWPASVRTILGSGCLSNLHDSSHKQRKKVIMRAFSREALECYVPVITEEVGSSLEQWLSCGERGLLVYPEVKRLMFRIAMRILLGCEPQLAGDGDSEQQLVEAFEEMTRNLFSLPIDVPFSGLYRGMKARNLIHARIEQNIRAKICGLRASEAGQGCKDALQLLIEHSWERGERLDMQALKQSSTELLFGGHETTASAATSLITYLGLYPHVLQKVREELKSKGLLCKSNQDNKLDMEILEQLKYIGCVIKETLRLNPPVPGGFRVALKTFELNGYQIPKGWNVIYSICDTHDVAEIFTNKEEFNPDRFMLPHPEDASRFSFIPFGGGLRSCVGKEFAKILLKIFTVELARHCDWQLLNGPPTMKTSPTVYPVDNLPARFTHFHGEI
The assay is described as follows: Inhibition of CYP26A1 in human MCF7 cells.

Assay [2] relates to SH-SY5Y. The assay is described as follows: Increase in all-trans retinoic acid-induced CYP26B1 mRNA expression in human SH-SY5Y cells at 0.01 to 10 uM after 24 hrs relative to all-trans retinoic acid. The settings on record: in the assay text read “0.1 to 10 uM” for “0.01 to 10 uM”. In kind it is functional. The gist of the method: (§1)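 SH-SY5Y neuroblastoma cells were grown at 37 °C in RPMI 1640 with 10% foetal calf serum and 2 mM L-glutamine under 5% CO2. Inhibitor was given alone or with atRA (DMSO vehicle) for 24 h. Total RNA was reverse transcribed and CYP26B1 was measured by TaqMan real-time PCR, normalised to β-actin. Results are fold change versus atRA-only cells by the comparative Ct method, mean ± S.E.M., n ≥ 3.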

In assay [3] the test system is SH-SY5Y. The assay is described as follows: Increase of CYP26B1 mRNA expression in human SH-SY5Y cells. In kind it is functional, cell-based. The gist of the method:
as §1

Assay [4] deals with SH-SY5Y. The assay is described as follows: Increase of all-trans retinoic acid-induced CYP26B1 mRNA expression in human SH-SY5Y cells at 1 uM after 24 hrs relative to all-trans retinoic acid. In kind it is functional. In short, it runs like this:
as §1

The test system of assay [5] is T47D. Briefly: Inhibition of all-trans retinoic acid metabolism in human T47D cells. In kind it is functional, cell-based.
Assay [6] has as its system SH-SY5Y. The assay is described as follows: Increase in all-trans retinoic acid-induced CYP26B1 mRNA expression in human SH-SY5Y cells at 10 uM relative to R116010. Type of assay: functional, cell-based.

As usually defined, the IC50 is the midpoint of a concentration-inhibition curve. Read a high IC50 as weaker potency in that assay. As for `c1ccc(C(c2ccc(Nc3nc4ccccc4[nH]3)cc2)n2ccnc2)cc1` (stereo unspecified), half-maximal inhibition in assay [1] (IC50) required 2.5 µM.

Regarding `c1ccc(C(c2ccc(Nc3nc4ccccc4s3)cc2)n2ccnc2)cc1` (stereo unspecified), the “fold change (FC)” value in assay [2] came to 2. In addition, the result in assay [3] was inactive. In assay [1], the IC50 came to 1.5 µM. In assay [1], `CCc1ccc(C(c2cc3ccccc3o2)n2cncn2)cc1` (stereo unspecified) showed an IC50 of 4.5 µM. `c1ccc(C(c2ccc(Nc3ccc4c(c3)CCC4)cc2)n2ccnc2)cc1` (stereo unspecified) yielded an IC50 in assay [1] of 1 µM.

Consider `c1ccc(-c2ccc(C(c3cc4ccccc4o3)n3cncn3)cc2)cc1` (stereo unspecified), for which, in assay [1], the IC50 amounted to 7 µM. Same read-out and setting: for `CC(c1ccc(Nc2ccccc2)cc1)n1ccnc1` (stereo unspecified) the value was 35 µM. For the compound `c1ccc(Nc2ccc(C(c3ccccc3)n3cncn3)cc2)cc1` (stereo unspecified), in assay [4], the outcome was inactive. Also, in assay [1], half-maximal inhibition (IC50) was put at 5 µM. Compound `C[C@H]([C@@H](c1ccc(Nc2nc3ccccc3s2)cc1)n1ccnc1)N(C)C` displayed an IC50 in assay [5] of 0.0087 µM. Besides, the “fold change (FC)” value in assay [4] was 5. Consider `c1ccc(C(c2ccc(Nc3nc4ccccc4o3)cc2)n2ccnc2)cc1` (stereo unspecified), for which the “fold change (FC)” value in assay [2] was determined as 4. Also, the result in assay [3] was inactive. In assay [1], this compound displayed an IC50 of 0.9 µM. In assay [1], `c1ccc(Nc2ccc(C(c3ccccc3)n3ccnc3)cc2)cc1` (stereo unspecified) had an IC50 of 5 µM. On the same count and under the same terms, in the case of `CC(c1ccc(Nc2ccccc2)cc1)n1cncn1` (stereo unspecified) it was above 50 µM; in that of `CC(c1ccc(Nc2ccc3ccccc3c2)cc1)n1ccnc1` (stereo unspecified), 15 µM. For the compound `c1ccc(C(c2ccc(Nc3ccc4ccccc4c3)cc2)n2ccnc2)cc1` (stereo unspecified), in assay [3], the result was inactive. The outcome in assay [6] was Active. The compound also displayed an IC50 in assay [1] of 0.5 µM.
